Among the data in the RNAGym collection of RNA variant scans (doi:10.1101/gad.245936.114) are nonsense suppression values, retold here.

The labels stand for the following.
B1: tRNA (parent)
chain: CUCUCGGUAGCCAAGUUGGUUUAAGGCGCAAGACUUUAAUUUAUCACUACGAAAUCUUGAGAUCGGGCGUUCGACUCGCCCCCGGGAGAUUUUUUCCUCGAGCAA

Variants at the floor of the assay were thinned out. A value given as a limit tells only on which side of the number the result lay.

Variants of B1 are the subject of the data set. Briefly: nonsense suppression (GFP-seq) (ratio to wild type); higher = more function; SUP4oc tRNA, yeast GFP reporter sort-seq. The method in brief: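 To measure nonsense suppression, tRNA variants from a library carrying ~3% random mutations were integrated into the yeast genome alongside RFP and a GFP ochre reporter under galactose control. Growth took place in raffinose/galactose medium supplemented with 80 mg/L adenine, followed by sorting into GFP/RFP bins and Illumina sequencing of each bin (phred ≥30). For each variant with ≥100 reads and ≥30 cells, the bin median GFP/RFP values were weighted by its estimated cell share per bin and referenced to the unmutated parent tRNA.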
Take C3A U22C G26U C80A: the nonsense suppression was at most 0.026. The value for U2C U20C was 0.0975; that for U2G C3U C27G G66A U70C was at most 0.026. Then C3U A13G C34G, with 0.439; and U2C A14U U57C, with at most 0.026.

Turning to C3G U20G G69A U70C, the nonsense suppression was at most 0.026. Then C1G U8C U55G G69C, with at most 0.026; and C1A G19C A31G A60U U71A C72G G84U, with at most 0.026. The value for C3A A13C was 0.0261; that for C3A A13U was 0.0379; that for U2C A24G A31C A60C C82A G85C was at most 0.026.

Consider C1U G18A, for which the nonsense suppression was at most 0.026. Consider C3A U70G, for which the nonsense suppression is at most 0.026. Take C1U G26A: the nonsense suppression was at most 0.026.

On to C3A U58G U76A, for which the nonsense suppression is at most 0.026. Then C1A A62G A74C G84A, with at most 0.026. The value for C1G A9G C11A U21A A30C G78A was at most 0.026; that for U2G A13U was 0.0638; that for C3A G15U G25A was at most 0.026.

With U2C G6U C29U, the nonsense suppression was at most 0.026. Turning to U2C C5G, the nonsense suppression is at most 0.026.

As for U2C C5A, the nonsense suppression is at most 0.026.

As to U2C, the nonsense suppression turned out to be 0.185.

With C1U U35A C77A G84U, the nonsense suppression is at most 0.026.

On to U2C A31G C72U, for which the nonsense suppression is at most 0.026. For the variant C3A G67U, the nonsense suppression was at most 0.026.

With C3G U4C, the nonsense suppression is 0.399. Then C3G U4G, with 0.0277; and C1G G25A G65A C83G, with at most 0.026.

With U2A C29U, the nonsense suppression was 0.0437. On to U2G A23G G66A, for which the nonsense suppression was at most 0.026.

Consider C1U U4G C5U A31G C81A, for which the nonsense suppression was at most 0.026.

As to U2A C27U A31G U57C, the nonsense suppression was at most 0.026. Then C1G A54G U63G U70G, with at most 0.026; and C3G C56G, with at most 0.026. With C3A A9G C64G, the nonsense suppression is at most 0.026. Then U2A A60G, with 0.0755; and C1G U20C, with 0.0266. The value for C1U G26A G69U C79U was at most 0.026; that for U2C U21C U57G was at most 0.026. The value for U2C G61C was 0.0279; that for U2C G61U was 0.122. Take C3A C5G U57C U70A C80A: the nonsense suppression is at most 0.026. In the case of C1G A13U G25U G59C, the nonsense suppression is at most 0.026. For the variant U2A G73A, the nonsense suppression is 0.0508. As for C1U G66U G86A, the nonsense suppression is at most 0.026. Take C1A U71C C77G: the nonsense suppression was at most 0.026. In the case of C3A C29G A60C C81G, the nonsense suppression is at most 0.026. As to C1G C27A U55G, the nonsense suppression was at most 0.026. For the variant C3A U57A C80U A89U, the nonsense suppression is at most 0.026. Then C1U U4A, with 0.0473; and U2C G86A, with at most 0.026. Take C1U A9U A13C C64U: the nonsense suppression was at most 0.026. Then C3A U20A G28A, with at most 0.026; and U2C U17A, with 0.0435.

Take C3G A24C A31C: the nonsense suppression is at most 0.026. For the variant U2C G19C U35A, the nonsense suppression is at most 0.026. Turning to U2G C11U U55G A60U C82G G86C G88U, the nonsense suppression is at most 0.026. C1A U35G: the nonsense suppression was at most 0.026.

Regarding C1G G61A U76C, the nonsense suppression was determined as 0.0371. C1A A54G A62U: the nonsense suppression is at most 0.026. For C3G C77A, the nonsense suppression was at most 0.026. The value for U2A A33G was at most 0.026; that for U2G A87U was 0.655; that for C1U A62G C80A was at most 0.026.

Turning to C1G U8G U63C G73U, the nonsense suppression is at most 0.026. The value for C3A C12G G18U U20G G61U U70G C75G was at most 0.026; that for C3U A13U C34G was at most 0.026. In the case of U2G C12A, the nonsense suppression was at most 0.026.

On to C3A G86C, for which the nonsense suppression is at most 0.026.

With U2C A60U, the nonsense suppression came to 0.194. As to U2C A60C, the nonsense suppression was 0.0359.

On to C3U A33U, for which the nonsense suppression was found to be 0.027. In the case of C1U C3A C29A, the nonsense suppression is at most 0.026. Then C1U C3U C12U, with at most 0.026; and U2G G32C, with at most 0.026; and C3U A31G, with 0.0805. With C3U A31U, the nonsense suppression was at most 0.026. The value for U2C C75U was 0.206. Take C1U U2G U20G C29A: the nonsense suppression was at most 0.026. For C3A C29U A87G, the nonsense suppression was at most 0.026. Consider C1U C12G, for which the nonsense suppression amounted to 0.327.

On to C1U C12U, for which the nonsense suppression is at most 0.026. Turning to C1U C12A, the nonsense suppression was at most 0.026. The value for C3G G78A was at most 0.026; that for C3A C29A A54U was at most 0.026; that for U2A A23C was at most 0.026. The value for C1U G7A was at most 0.026.

For U2C A89U, the nonsense suppression is at most 0.026. Regarding C1A G73A, the nonsense suppression amounted to 0.112. The value for C3G U8G U21C C34U was at most 0.026; that for U2A C68U was 0.18; that for C1G U20G A23U C27A U76A G88U was at most 0.026.

For C3G A23G C27U C81A C83A G86A, the nonsense suppression is at most 0.026. Then C1U G6C G10U U58C, with at most 0.026; and C3A U20C U55C, with at most 0.026.

As for U2A A13C, the nonsense suppression was at most 0.026. Then U2A A13U, with 0.0284. C1U G26U C34G: the nonsense suppression is at most 0.026. Then U2A U55C, with 0.0451.

As to C1A C12G U58A, the nonsense suppression was at most 0.026. With U2C U4G, the nonsense suppression worked out at 0.0326. For the variant U2C U4C, the nonsense suppression stood at 1.01. The value for C1A U16A G88C was at most 0.026. On to C1A U2G G19A G32C A89G, for which the nonsense suppression was at most 0.026. The value for U2G G78U was 0.0774. As for U2C C12G, the nonsense suppression was at most 0.026. Then C1G A9C G18U U71G, with at most 0.026; and C3G A9G G59U, with at most 0.026. The value for C1A G85U was 0.03; that for C1U A23G C29U C64G was at most 0.026; that for U2C A13U was 0.0357.

As to C1U U71G, the nonsense suppression is at most 0.026. Then C1U C3G G86A, with at most 0.026; and C1U G26A U57C, with at most 0.026; and U2G G6C A89C, with at most 0.026. C1A U8A U55C A89U: the nonsense suppression was at most 0.026. U2A G61A: the nonsense suppression was 0.0448.

Take U2C U63G G73A: the nonsense suppression was at most 0.026.

In the case of C1U U55G U58G, the nonsense suppression was at most 0.026. For C3G A33U C34U A62G G67C, the nonsense suppression is at most 0.026. The value for C1U C3A U8A U17C was at most 0.026; that for U2C G26U U76A was at most 0.026; that for C3G C29G A54U was at most 0.026. On to C1A G19U U55A, for which the nonsense suppression is at most 0.026. Then U2G G85U, with 0.0411; and U2G G85A, with at most 0.026. Then C1G C5G A31C G73A, with at most 0.026; and C1A C80U, with 0.0314.

For the variant U2A G19C, the nonsense suppression is at most 0.026. Then C3G C77A C83A, with at most 0.026.

In the case of U2C G18C G25U A54C U57C G61U U70G, the nonsense suppression is at most 0.026. Then C3G A31C C68G C77U, with at most 0.026. The value for U2A C34U was at most 0.026. The value for C1U G85C A89C was at most 0.026; that for C1G G73A was 0.0631; that for C3G A30G C34G U55G G69C C79A was at most 0.026. As for C1U U20A G73C, the nonsense suppression is 0.722.

With C3G U16G G66A, the nonsense suppression was at most 0.026. As to C3A G65A C68U G86U, the nonsense suppression was at most 0.026. Then C1G U55C, with 0.0398; and C3A U4C, with 0.191; and C3G A30G U58A, with at most 0.026. The value for U2C U55C U58G was at most 0.026. With C1U C3U C64G G69U, the nonsense suppression is at most 0.026. Consider C1G U16A, for which the nonsense suppression turned out to be 0.777. For C3A A23C G26A U58A G78C, the nonsense suppression is at most 0.026. For the variant U2G A14C G84C, the nonsense suppression was at most 0.026.

For U2A U4A, the nonsense suppression came out at 0.0323. The value for U2A U4G was 0.203.

For the variant U2C A23G, the nonsense suppression was determined as 0.0274. Then U2A C80U, with 0.0354. The value for C1U C56A U76C was at most 0.026; that for U2A G84A A89G was at most 0.026; that for C1U G7C G69C G85C was at most 0.026. With C3A G28U G65C, the nonsense suppression is at most 0.026. Then C3U A13C, with 0.184. C3U A13U: the nonsense suppression was 0.194. As for U2C U20C A24U, the nonsense suppression was at most 0.026. Then C3U A9G, with 0.195; and C3G U55C, with 0.152. As for C3G C11A C81G, the nonsense suppression is at most 0.026. For C3A G78A, the nonsense suppression was determined as 0.0776. Turning to U2G U20A U63C U76C, the nonsense suppression was at most 0.026.

For C3U A30G C34U, the nonsense suppression was at most 0.026. Consider C1U A54U G88A, for which the nonsense suppression is 0.209. As for U2G U58G C83G, the nonsense suppression was at most 0.026.
